Measurements reported in ChEMBL document CHEMBL1122853, “New bicyclic antidepressant agent. Synthesis and activity of napactadine and related compounds” (J Med Chem, 1985).
Calls of active or inactive are those of the source. The rule behind the calls is not given here.

Key:
[1] = test system: Mus musculus; test: Effective dose required to prevent reserpine ptosis in mice, administered (po)orally; assay type: functional
How it was run: (§1)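 Male Swiss-Webster or Harlan ICR mice, five per dose. Drug in saline given po or ip per line. Reserpine 2.5 mg/kg ip 30 min later. Complete absence of ptosis at 45 min after reserpine scored as positive. ED50 by Litchfield-Wilcoxon or Horn method, with 95% confidence intervals.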

[2] = test system: Mus musculus; test: Effective dose required to prevent reserpine ptosis in mice, administered orally(po); assay type: functional; how it was run: as §1
[3] = test system: Mus musculus; test: Effective dose required to prevent reserpine ptosis in mice, administered intraperitoneally.; assay type: functional, organism-based; how it was run: as §1
[4] = test system: Mus musculus; test: Effective dose required to prevent reserpine ptosis in mice, administered orally(po); NA=Not active at 100 mg/kg; assay type: functional, organism-based; parameters: dose 100 mg/kg; how it was run: as §1
[5] = test system: Mus musculus; test: (§2) Effective dose required to potentiate yohimbine hydrochloride induced lethality in mice, administered intraperitoneally; assay type: functional; conditions: ip
How it was run: (§3)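 Male Swiss-Webster or Swiss ND/4 mice, 20-24 g, randomized into groups of 10 and housed five per cage. Test drug in saline given ip, with a saline control group. Yohimbine hydrochloride 20 mg/kg sc was given 30 min later, and mice were then reaggregated.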

[6] = test system: Mus musculus; test: (§4) Effective dose required to prevent reserpine ptosis in mice, administered intraperitoneally; assay type: functional; conditions: ip; how it was run: as §1
[7] = Lethal dose in mouse p.o.; assay type: toxicity, organism-based; conditions: in vivo, po
[8] = Lethal dose in mouse i.p.; assay type: toxicity, organism-based; conditions: in vivo, ip
How it was run: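 Male Swiss-Webster albino mice, 20-24 g, in groups of five. Each group received one dose ip in saline (prepared 30 min before injection) at 10 mL/kg. Mice were held singly for about 5 h, then housed together with food and water. Deaths were counted at 1 and 24 h. LD50 by Litchfield-Wilcoxon.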

[9] = Therapeutic index administered perorally in mouse; assay type: organism-based; conditions: in vivo, po, read-out: Therapeutic index
How it was run: (§5)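 Index from mouse LD50 over reserpine-ptosis ED50 by the same route. […] Deaths recorded at 1 and 24 h; Litchfield-Wilcoxon calculation.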

[10] = test system: Mus musculus; test: Compound (administered intraperitoneally) was tested for yohimbine lethality potentiation; assay type: functional; conditions: ip; how it was run: as §3
[11] = test system: Mus musculus; test: Electrical shock aggression was evaluated in mice, administered intraperitoneally; NA means no aggression blockade at 46.4 mg/kg; assay type: functional, organism-based; parameters: dose 46.4 mg/kg
How it was run: (§6)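 Pairs of mice placed under an inverted 1000 cm3 beaker and shocked through the floor grid (3 mA, 3 Hz) for 2 min. Drug given ip 30 min before testing; scored all-or-none against a saline group. Fighting counted as inhibited when mean attacks fell 1.5 SD below the vehicle mean.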

[12] = test system: Mus musculus; test: as §4; assay type: functional; conditions: ip; how it was run: as §1; remark: listed apart in the source
[13] = Therapeutic index after administered intraperitoneally in mouse; assay type: organism-based; conditions: in vivo, ip, read-out: Therapeutic index; how it was run: as §5
[14] = test system: Mus musculus; test: Effective dose required to prevent reserpine ptosis in mice, administered orally; NA=Not active at 100 mg/kg; assay type: functional, organism-based; parameters: dose 100 mg/kg; how it was run: as §1
[15] = test system: Mus musculus; test: Effective dose required to prevent reserpine ptosis in mice, administered intraperitoneally; NA=Not active at 100 mg/kg; assay type: functional, organism-based; parameters: dose 100 mg/kg; how it was run: as §1
[16] = test system: Mus musculus; test: Effective dose required to potentiate yohimbine hydrochloride induced lethality in mice, administered intraperitoneally; NA=Not active; assay type: functional, organism-based
How it was run: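 Male Swiss-Webster or Swiss ND/4 mice, 20-24 g, randomized into groups of 10 and aggregated five per cage. Test drug in saline given ip, with a saline control group. Yohimbine HCl (20 mg/kg, sc) injected 30 min later, then mice reaggregated.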

[17] = test system: Mus musculus; test: Effective dose required to prevent reserpine ptosis in mice, administered orally; assay type: functional; conditions: po; how it was run: as §1
[18] = test system: Mus musculus; test: Effective dose against yohimbine hydrochloride induced lethality in mice, administered intraperitoneally; assay type: functional; conditions: ip; how it was run: as §3
[19] = test system: Mus musculus; test: Electrical shock aggression was evaluated in mice, administered intraperitoneally; assay type: functional; conditions: ip; how it was run: as §6
[20] = test system: Mus musculus; test: as §2; assay type: organism-based; conditions: in vivo, ip; how it was run: as §3
[21] = test system: Mus musculus; test: Effective dose required to prevent reserpine ptosis in mice administered po; assay type: functional; how it was run: as §1
[22] = Therapeutic index administered intraperitoneally in mouse; assay type: organism-based; conditions: in vivo, ip, read-out: Therapeutic index; how it was run: as §5

CC1CN(C(=N)Cc2ccc3ccccc3c2)CC(C)O1.Cl (centres undefined)
ED50 [1]: 28.7 mg/kg

Cl.N=C(Cc1ccc2ccccc2c1Cl)N1CCN(c2ccccc2)CC1
ED50 [2]: 16.2 mg/kg

CC/N=C(/Cc1c(Cl)cccc1Cl)NCC
ED50 [3]: inactive

Cl.N=C(Cc1ccc2ccccc2c1)N1CCC(O)(Cc2ccccc2)CC1
ED50 [2]: 22.5 mg/kg

Cl.N=C(Cc1ccc2ccccc2c1)N1CCOCC1
ED50 [1]: 17.1 mg/kg

N=C(Cc1ccc2ccccc2c1Cl)N1CCN(C(c2ccccc2)c2ccccc2)CC1
ED50 [4]: inactive

CN1CCN(C(=N)Cc2ccc3ccccc3c2)CC1.Cl
ED50 [1]: 14.7 mg/kg

CC/N=C(/Cc1ccc(Cl)cc1Cl)NCC
ED50 [3]: inactive

CC/N=C(/COc1ccc(Cl)c(Cl)c1)NCC.Cl
ED50 [5]: 3.5 mg/kg | ED50 [6]: 3.3 mg/kg

CC/N=C(/Cc1ccc(F)cc1)NCC
ED50 [3]: inactive

Cl.N=C(Cc1ccc2ccccc2c1Cl)N1CCC(O)(c2ccccc2)CC1
ED50 [2]: 24.5 mg/kg

C/N=C(/Cc1ccc(-c2ccccc2)cc1)NC
ED50 [3]: inactive

CCC(=O)C1(c2ccccc2)CCN(C(=N)Cc2ccc3ccccc3c2)CC1
ED50 [4]: inactive

COc1ccccc1N1CCN(C(=N)Cc2ccc3ccccc3c2)CC1
ED50 [4]: inactive

C/N=C(\NC)c1ccc(Cl)c(Cl)c1.Cl
ED50 [5]: 2.4 mg/kg | ED50 [1]: 10.8 mg/kg | LD50 [7]: 215 mg/kg | LD50 [8]: 60 mg/kg | selectivity ratio [9]: 20 | ED50 [10]: 2.4 mg/kg | ED50 [11]: inactive | ED50 [12]: 9.3 mg/kg | selectivity ratio [13]: 6 | ED50 [6]: 9.3 mg/kg

CC(C)/N=C(/Cc1ccc2ccccc2c1)NC(C)C
ED50 [14]: inactive | ED50 [15]: inactive

N=C(Cc1ccc2ccccc2c1)N1CCN(c2ccccc2)CC1
ED50 [4]: inactive

C/N=C(/Cc1ccc2ccccc2c1O)NC.Cl
ED50 [1]: 26.1 mg/kg

C/N=C(/Cc1ccc2cc(C)ccc2c1)NC.Cl
ED50 [16]: inactive | ED50 [17]: 31.6 mg/kg | ED50 [6]: 19.6 mg/kg

C/N=C(\NC)C(c1ccc(Cl)cc1)c1ccc(Cl)cc1.Cl
ED50 [18]: 27.2 mg/kg | ED50 [6]: 2.4 mg/kg

CC/N=C(/Cc1c(Cl)ccc(Cl)c1Cl)NCC
ED50 [3]: inactive

CN(C)CCCN1c2ccccc2CCc2ccccc21 [IMIPRAMINE]
ED50 [5]: 0.7 mg/kg | ED50 [1]: 14 mg/kg | ED50 [19]: 23 mg/kg | ED50 [6]: 13 mg/kg

COc1ccc2cc(CC(=N)N3CCCC3)ccc2c1
ED50 [4]: inactive

CC/N=C(/Cc1ccc2ccccc2c1)NCC.Cl
ED50 [5]: 19.6 mg/kg | ED50 [2]: 31 mg/kg | ED50 [6]: 19.6 mg/kg

CC(C)/N=C(/N)Cc1ccc2ccccc2c1
ED50 [4]: inactive

CC/N=C(/Cc1cccc(C)c1)NCC
ED50 [3]: inactive

CC/N=C(/COc1cc(Cl)c(Cl)cc1Cl)NCC
ED50 [3]: inactive

Cl.N=C(Cc1ccc2ccccc2c1)N1CCCC1
ED50 [1]: 11 mg/kg

C/N=C(/Cc1ccc(Cl)cc1)NC.Cl
LD50 [7]: 430 mg/kg | LD50 [8]: 69.4 mg/kg | selectivity ratio [9]: 127 | ED50 [19]: 43 mg/kg | ED50 [20]: 15 mg/kg | ED50 [21]: 3.4 mg/kg | selectivity ratio [22]: 30 | ED50 [6]: 2.3 mg/kg

C/N=C(/Cc1ccc([N+](=O)[O-])cc1)NC.Cl
ED50 [5]: 20 mg/kg | ED50 [1]: 3.2 mg/kg | LD50 [7]: 681 mg/kg | LD50 [8]: 215 mg/kg | selectivity ratio [9]: 213 | ED50 [11]: inactive | selectivity ratio [22]: 67 | ED50 [6]: 3.2 mg/kg

Cl.N=C(Cc1ccc2ccccc2c1Cl)N1CCN(c2cccc(Cl)c2)CC1
ED50 [2]: 16.2 mg/kg

C/N=C(/Cc1ccc(OC)c(OC)c1)NC
ED50 [3]: inactive

Cl.Cl.N=C(Cc1ccc2ccccc2c1Cl)NCCCN1CCOCC1
ED50 [2]: 3.2 mg/kg

C/N=C(/Cc1ccc2cc(OC)ccc2c1)NC.Cl
ED50 [16]: inactive | ED50 [17]: 23.7 mg/kg | ED50 [6]: 19 mg/kg
